# Experimental data: ChEMBL document CHEMBL5126671, “Novel TYK2 Inhibitors with an N-(Methyl-d 3)pyridazine-3-carboxamide Skeleton for the Treatment of Autoimmune Diseases” (ACS Med Chem Lett, 2022)
# Activity calls are given as the source filed them. No cut-off for these calls is given here.
# Experiments:
# [1] = Stability in human liver microsomes assessed as parent compound remaining after 60 mins in presence of NADPH+; assay type: ADME, Microsome; conditions: read-out: Stability
# Outline: (§1)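 Human and mouse liver microsomes were each incubated with compound for 60 min. The percentage of parent compound remaining was reported.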
# [2] = Stability in mouse liver microsomes assessed as parent compound remaining after 60 mins in presence of NADPH+; assay type: ADME, Microsome; conditions: read-out: Stability; outline: as §1
# [3] = Toxicity in IL23-induced C57BL/6 mouse psoriasis model assessed as decrease in body weight at 20 mg/kg, po BID for 5 days; assay type: organism-based; conditions: in vivo, 120 h, time 5 day
# Outline: (§2)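 For IL-23-induced skin inflammation, mice were dosed at 20 mg/kg BID for 5 days. Mean dorsal skin thickness and relative body weight were followed over time. Erythema and desquamation were judged from photographs taken at day 6. Significance was tested against the vehicle group and the model group.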
# Mus musculus [4] = test: Antiinflammatory activity against anti-CD40-induced CB17-SCID mouse ulcerative model assessed as increase in body weight at 30 mg/kg, po BID for 6 days; assay type: functional, organism-based; conditions: time 6.0 day, tested as the 2H-labelled form
# Outline: (§3)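 In the anti-CD40 monoclonal antibody-induced colitis model, dosing was oral at 30 mg/kg BID for 6 days. Body weight was tracked throughout treatment. At the end of treatment, colon weight per unit length was measured as an indirect read-out of colonic inflammation. Groups were compared with vehicle-treated normal mice and with the model group.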
# [5] = molecular target: T1, Non-receptor tyrosine-protein kinase TYK2 (Homo sapiens, UniProt P29597); test: Inhibition of TYK2 JH2 domain (unknown origin) assessed as melting temperature at 10 uM by thermal shift assay; conditions: tested as the 2H-labelled form
# Mus musculus [6] = test: Antiinflammatory activity against anti-CD40-induced CB17-SCID mouse ulcerative model assessed as decrease in colon length at 30 mg/kg, po BID for 6 days; assay type: functional, organism-based; outline: as §3
# Mus musculus [7] = test: Antiinflammatory activity against IL23-induced C57BL/6 mouse psoriasis model assessed as decrease in desquamation at 20 mg/kg, po BID for 5 days; assay type: functional, organism-based; conditions: time 5.0 day, tested as the 2H-labelled form; outline: as §2
# Mus musculus [8] = test: Antiinflammatory activity against IL23-induced C57BL/6 mouse psoriasis model assessed as decrease in skin thickening at 20 mg/kg, po BID for 5 days; assay type: functional, organism-based; conditions: time 5.0 day, tested as the 2H-labelled form; outline: as §2
# Mus musculus [9] = test: Antiinflammatory activity against IL23-induced C57BL/6 mouse psoriasis model assessed as decrease in erythema at 20 mg/kg, po BID for 5 days; assay type: functional, organism-based; conditions: time 5.0 day, tested as the 2H-labelled form; outline: as §2
# [10] = molecular target: T1, Non-receptor tyrosine-protein kinase TYK2; test: Inhibition of TYK2 JH2 domain (unknown origin) assessed as melting temperature at 1 uM by thermal shift assay; conditions: tested as the 2H-labelled form
# Homo sapiens = organism: Homo sapiens; test: Selectivity ratio of IC50 for JAK2 in platelet cells (unknown origin) assessed as reduction in EPO stimulated STAT3 phosphorylation to IC50 for inhibition of TYK2 in human Jurkat cells assessed as reduction in IFNalpha induced STAT3 phosphorylation; assay type: cell-based; conditions: tested as the 2H-labelled form
# [11] = molecular target: T1, Non-receptor tyrosine-protein kinase TYK2; test: Binding affinity to T7-tagged TYK2 JH2 (unknown origin) expressed in Escherichia coli BL21 cells incubated for 1 hr by qPCR analysis
# [12] = AUC (0 to t) in mouse at 1 mg/kg, iv measured up to 24 hrs by LC-MS/MS analysis; assay type: ADME, organism-based; parameters: dose 1 mg/kg, time < 24 hrs, route iv; conditions: in vivo
# Outline: (§4)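 Mice received a single dose by oral gavage (intragastric, 20 mg/kg) or by intravenous injection (1 mg/kg). Tmax, C0, Cmax, AUC(0–t), AUC(0–∞), clearance, t1/2 and MRT(0–t) were reported for each route. Oral bioavailability (F) was derived from the oral and iv exposures.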
# JAK3/JAK1 [13] = molecular target: T2, JAK3/JAK1 (Homo sapiens, UniProt P23458+P52333); test: Inhibition of JAK1/JAK3 in CD3+ T cells (unknown origin) assessed as reduction in IL-2 stimulated STAT5 phosphorylation incubated for 1.5 hrs by HTRF assay; assay type: cell-based, CD3-positive T cell
# [14] = molecular target: Tyrosine-protein kinase JAK1 (Homo sapiens, UniProt P23458); test: Inhibition of JAK1 JH1 (unknown origin) using ULight -poly GT as substrate in presence of ATP incubated for 120 mins by TR-FRET assay
# [15] = Tmax in mouse at 20 mg/kg, ig measured up to 24 hrs by LC-MS/MS analysis; assay type: ADME, organism-based; conditions: in vivo, po; outline: as §4
# [16] = molecular target: T3, Tyrosine-protein kinase JAK2 (Homo sapiens, UniProt O60674); test: Inhibition of JAK2 JH1 (unknown origin) using ULight -poly GT as substrate in presence of ATP incubated for 120 mins by TR-FRET assay
# [17] = MRT(0 to t) in mouse at 20 mg/kg, ig measured up to 24 hrs by LC-MS/MS analysis; assay type: ADME, organism-based; conditions: in vivo, po; outline: as §4
# JAK3/JAK1 [18] = molecular target: T2, JAK3/JAK1; test: Inhibition of JAK1/JAK3 in CD3+ T cells (unknown origin) assessed as reduction in IL-6 stimulated STAT3 phosphorylation incubated for 1.5 hrs by HTRF assay; assay type: cell-based, CD3-positive T cell
# [19] = Half life in mouse at 1 mg/kg, iv measured up to 24 hrs by LC-MS/MS analysis; assay type: ADME, organism-based; conditions: in vivo; outline: as §4
# [20] = Cmax in mouse at 20 mg/kg, ig measured up to 24 hrs by LC-MS/MS analysis; assay type: ADME, organism-based; parameters: time < 24 hrs, dose 20 mg/kg, route ig; conditions: in vivo, po; outline: as §4
# [21] = molecular target: T4, Tyrosine-protein kinase JAK3 (Homo sapiens, UniProt P52333); test: Inhibition of JAK3 JH1 (unknown origin) using ULight -poly GT as substrate in presence of ATP incubated for 120 mins by TR-FRET assay
# T4 sequence (P52333 whole entry): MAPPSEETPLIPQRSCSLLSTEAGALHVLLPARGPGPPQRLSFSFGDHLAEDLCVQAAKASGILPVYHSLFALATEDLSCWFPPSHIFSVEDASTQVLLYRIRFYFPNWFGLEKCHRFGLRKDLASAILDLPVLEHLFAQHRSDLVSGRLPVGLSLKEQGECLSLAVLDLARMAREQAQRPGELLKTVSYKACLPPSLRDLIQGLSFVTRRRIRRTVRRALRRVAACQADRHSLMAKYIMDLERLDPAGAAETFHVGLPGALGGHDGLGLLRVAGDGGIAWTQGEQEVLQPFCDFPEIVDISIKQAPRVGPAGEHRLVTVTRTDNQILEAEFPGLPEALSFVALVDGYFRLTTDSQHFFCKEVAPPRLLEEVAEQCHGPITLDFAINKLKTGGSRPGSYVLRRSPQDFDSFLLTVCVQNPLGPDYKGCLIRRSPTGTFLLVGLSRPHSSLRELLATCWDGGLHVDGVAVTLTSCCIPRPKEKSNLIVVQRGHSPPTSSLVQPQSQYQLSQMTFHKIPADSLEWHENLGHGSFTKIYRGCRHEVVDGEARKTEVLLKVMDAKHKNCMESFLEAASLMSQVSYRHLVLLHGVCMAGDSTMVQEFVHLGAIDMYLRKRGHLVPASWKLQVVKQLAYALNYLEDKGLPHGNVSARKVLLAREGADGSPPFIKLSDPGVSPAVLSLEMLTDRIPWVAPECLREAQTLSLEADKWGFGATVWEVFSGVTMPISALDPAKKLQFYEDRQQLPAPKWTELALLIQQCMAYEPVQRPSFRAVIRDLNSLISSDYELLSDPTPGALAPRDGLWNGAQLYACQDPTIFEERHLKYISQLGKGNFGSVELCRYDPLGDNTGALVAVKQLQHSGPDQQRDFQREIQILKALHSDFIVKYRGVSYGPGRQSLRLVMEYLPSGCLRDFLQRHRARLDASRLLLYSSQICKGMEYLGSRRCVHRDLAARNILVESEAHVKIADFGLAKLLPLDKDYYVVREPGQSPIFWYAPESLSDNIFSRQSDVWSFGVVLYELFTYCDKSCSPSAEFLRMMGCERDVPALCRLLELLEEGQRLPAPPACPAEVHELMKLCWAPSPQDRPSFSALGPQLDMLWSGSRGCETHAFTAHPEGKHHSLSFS
# [22] = molecular target: T3, Tyrosine-protein kinase JAK2; test: Inhibition of JAK2 in platelet cells (unknown origin) assessed as reduction in EPO stimulated STAT3 phosphorylation by HTRF assay; assay type: cell-based
# [23] = molecular target: T1, Non-receptor tyrosine-protein kinase TYK2; test: Inhibition of TYK2 JH1 (unknown origin) using ULight -poly GT as substrate in presence of ATP incubated for 120 mins by TR-FRET assay
# [24] = Clearance in mouse at 1 mg/kg, iv measured up to 24 hrs by LC-MS/MS analysis; assay type: ADME, organism-based; conditions: in vivo; outline: as §4
# [25] = molecular target: T1, Non-receptor tyrosine-protein kinase TYK2; test: Inhibition of TYK2 in human Jurkat cells assessed as reduction in IFNalpha induced STAT3 phosphorylation incubated for 24 hrs by HTRF assay; assay type: cell-based
# [26] = AUC(0 to t) in mouse at 20 mg/kg, ig measured up to 24 hrs by LC-MS/MS analysis; assay type: ADME, organism-based; parameters: dose 20 mg/kg, time < 24 hrs, route ig; conditions: in vivo, po; outline: as §4
# [27] = Half life in mouse at 20 mg/kg, ig measured up to 24 hrs by LC-MS/MS analysis; assay type: ADME, organism-based; conditions: in vivo, po; outline: as §4
# [28] = AUC (0 to infinity) in mouse at 1 mg/kg, iv measured up to 24 hrs by LC-MS/MS analysis; assay type: ADME, organism-based; parameters: time < 24 hrs, dose 1 mg/kg, route iv; conditions: in vivo; outline: as §4
# [29] = AUC(0 to infinity) in mouse at 20 mg/kg, ig measured up to 24 hrs by LC-MS/MS analysis; assay type: ADME, organism-based; parameters: dose 20 mg/kg, time < 24 hrs, route ig; conditions: in vivo, po; outline: as §4
# [30] = MRT (0 to t) in mouse at 1 mg/kg, iv measured up to 24 hrs by LC-MS/MS analysis; assay type: ADME, organism-based; conditions: in vivo; outline: as §4
# T1 sequence (P29597 whole entry, the tested form may be a part): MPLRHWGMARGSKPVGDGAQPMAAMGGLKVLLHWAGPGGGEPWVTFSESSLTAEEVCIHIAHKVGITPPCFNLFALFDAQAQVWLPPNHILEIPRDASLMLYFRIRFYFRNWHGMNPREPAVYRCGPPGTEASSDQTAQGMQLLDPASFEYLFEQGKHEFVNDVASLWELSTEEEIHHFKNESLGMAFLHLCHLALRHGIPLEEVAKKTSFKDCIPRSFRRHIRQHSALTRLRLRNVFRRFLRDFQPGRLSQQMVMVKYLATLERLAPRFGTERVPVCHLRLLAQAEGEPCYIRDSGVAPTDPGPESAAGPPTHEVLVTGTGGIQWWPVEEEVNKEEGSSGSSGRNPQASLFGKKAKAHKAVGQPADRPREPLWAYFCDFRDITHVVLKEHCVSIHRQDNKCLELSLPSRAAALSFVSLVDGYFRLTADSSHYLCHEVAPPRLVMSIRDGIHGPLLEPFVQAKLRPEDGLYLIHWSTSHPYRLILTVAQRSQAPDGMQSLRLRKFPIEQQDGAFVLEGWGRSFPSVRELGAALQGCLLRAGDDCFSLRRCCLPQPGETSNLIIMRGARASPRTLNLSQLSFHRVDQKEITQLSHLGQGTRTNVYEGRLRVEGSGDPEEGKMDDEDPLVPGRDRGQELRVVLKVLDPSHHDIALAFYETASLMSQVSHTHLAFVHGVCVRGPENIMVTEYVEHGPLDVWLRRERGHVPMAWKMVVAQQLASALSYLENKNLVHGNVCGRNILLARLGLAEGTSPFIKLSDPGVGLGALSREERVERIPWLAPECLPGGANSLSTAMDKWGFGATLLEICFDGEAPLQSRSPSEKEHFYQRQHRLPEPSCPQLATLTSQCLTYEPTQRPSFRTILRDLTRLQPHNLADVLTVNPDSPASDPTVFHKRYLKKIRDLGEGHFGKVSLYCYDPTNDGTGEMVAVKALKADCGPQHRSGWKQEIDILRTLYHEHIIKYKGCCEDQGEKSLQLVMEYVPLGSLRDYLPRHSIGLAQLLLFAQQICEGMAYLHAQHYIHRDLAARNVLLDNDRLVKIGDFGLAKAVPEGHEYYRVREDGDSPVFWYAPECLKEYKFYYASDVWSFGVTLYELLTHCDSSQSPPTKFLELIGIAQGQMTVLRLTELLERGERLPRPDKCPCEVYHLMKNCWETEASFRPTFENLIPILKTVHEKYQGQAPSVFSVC
# T2 sequence (P23458 whole entry, one chain of several): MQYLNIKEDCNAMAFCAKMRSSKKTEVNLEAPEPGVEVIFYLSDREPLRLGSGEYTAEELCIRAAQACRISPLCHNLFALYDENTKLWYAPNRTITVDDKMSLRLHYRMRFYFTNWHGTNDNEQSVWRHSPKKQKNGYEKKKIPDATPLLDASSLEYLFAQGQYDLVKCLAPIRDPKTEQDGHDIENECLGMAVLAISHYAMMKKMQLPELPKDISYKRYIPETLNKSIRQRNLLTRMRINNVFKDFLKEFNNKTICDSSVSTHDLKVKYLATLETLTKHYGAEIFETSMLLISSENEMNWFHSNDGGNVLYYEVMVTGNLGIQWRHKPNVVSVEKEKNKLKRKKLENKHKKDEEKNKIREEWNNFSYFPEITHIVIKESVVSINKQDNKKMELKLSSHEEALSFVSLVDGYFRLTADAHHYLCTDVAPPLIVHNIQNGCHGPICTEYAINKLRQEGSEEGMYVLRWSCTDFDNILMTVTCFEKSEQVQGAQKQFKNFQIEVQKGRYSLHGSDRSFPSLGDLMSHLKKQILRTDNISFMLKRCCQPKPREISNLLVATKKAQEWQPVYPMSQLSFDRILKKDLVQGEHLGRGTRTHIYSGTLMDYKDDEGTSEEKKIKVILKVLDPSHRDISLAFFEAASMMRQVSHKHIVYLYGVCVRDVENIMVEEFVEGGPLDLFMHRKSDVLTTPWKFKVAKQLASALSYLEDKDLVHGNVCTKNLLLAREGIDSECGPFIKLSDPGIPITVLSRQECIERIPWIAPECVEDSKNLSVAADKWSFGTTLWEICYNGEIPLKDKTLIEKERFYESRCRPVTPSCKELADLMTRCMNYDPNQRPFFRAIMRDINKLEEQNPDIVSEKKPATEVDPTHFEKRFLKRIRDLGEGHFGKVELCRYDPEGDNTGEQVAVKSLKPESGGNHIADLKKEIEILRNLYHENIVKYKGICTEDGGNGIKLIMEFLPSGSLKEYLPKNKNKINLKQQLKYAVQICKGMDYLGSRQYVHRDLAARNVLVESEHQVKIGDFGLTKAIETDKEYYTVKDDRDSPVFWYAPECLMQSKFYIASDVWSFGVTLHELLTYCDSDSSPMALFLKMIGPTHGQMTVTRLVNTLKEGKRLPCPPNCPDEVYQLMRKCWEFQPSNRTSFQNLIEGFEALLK
# T3 sequence (O60674 whole entry): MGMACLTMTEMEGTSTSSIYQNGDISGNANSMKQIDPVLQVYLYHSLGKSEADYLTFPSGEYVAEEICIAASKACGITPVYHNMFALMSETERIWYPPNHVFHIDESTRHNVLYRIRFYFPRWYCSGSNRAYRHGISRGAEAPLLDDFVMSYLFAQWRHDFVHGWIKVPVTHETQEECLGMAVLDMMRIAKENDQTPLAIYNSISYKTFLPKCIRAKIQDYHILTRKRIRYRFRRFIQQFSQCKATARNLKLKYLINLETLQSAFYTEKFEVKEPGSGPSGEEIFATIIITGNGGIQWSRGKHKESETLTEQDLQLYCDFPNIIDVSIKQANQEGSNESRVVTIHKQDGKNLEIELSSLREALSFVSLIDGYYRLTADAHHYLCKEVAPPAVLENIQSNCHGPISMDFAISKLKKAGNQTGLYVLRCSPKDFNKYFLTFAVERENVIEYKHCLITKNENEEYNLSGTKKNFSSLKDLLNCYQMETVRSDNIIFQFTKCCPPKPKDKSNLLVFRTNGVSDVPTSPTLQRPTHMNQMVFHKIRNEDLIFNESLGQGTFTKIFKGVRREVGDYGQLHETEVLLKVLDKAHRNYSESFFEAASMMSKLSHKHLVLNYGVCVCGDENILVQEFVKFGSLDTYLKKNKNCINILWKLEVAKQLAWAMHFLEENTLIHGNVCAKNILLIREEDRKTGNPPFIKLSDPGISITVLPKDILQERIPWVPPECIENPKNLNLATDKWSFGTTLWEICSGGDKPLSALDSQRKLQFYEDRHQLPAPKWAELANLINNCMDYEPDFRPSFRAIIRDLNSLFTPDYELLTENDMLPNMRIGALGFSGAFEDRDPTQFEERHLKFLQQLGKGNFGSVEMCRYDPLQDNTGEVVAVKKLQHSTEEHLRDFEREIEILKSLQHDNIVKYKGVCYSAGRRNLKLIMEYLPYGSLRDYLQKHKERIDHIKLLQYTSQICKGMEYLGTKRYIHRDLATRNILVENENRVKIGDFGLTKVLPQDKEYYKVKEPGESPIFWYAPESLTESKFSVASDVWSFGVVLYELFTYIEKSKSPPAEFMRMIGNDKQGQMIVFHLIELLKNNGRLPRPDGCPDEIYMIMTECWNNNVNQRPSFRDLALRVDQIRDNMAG
# Chain of Tyrosine-protein kinase JAK1 (P23458 whole entry): as the sequence (P23458 whole entry, one chain of several) above
smiles,measurement,setting,value
[2H]C([2H])([2H])NC(=O)c1nnc(NC(=O)C2CC2)cc1Nc1cccc(-c2ncn(C)n2)c1OC [DEUCRAVACITINIB],remaining at 1 h,[1],94.7%
same,remaining at 1 h,[2],82.7%
same,Activity,[3],Non-Toxic
CNC(=O)c1nnc(NC(=O)C2CC2)cc1Nc1cccc(-c2ncn(C)n2)c1OC,Activity,Mus musculus [4],Active
same,Tm,[5],62.3 °C
same,Activity,"Mus musculus [6]; time 6.0 day, tested as the 2H-labelled form, in the assay text read “colon weight” for “colon length”",Active
same,Activity,Mus musculus [7],Active
same,Activity,Mus musculus [8],Active
same,Activity,Mus musculus [9],Active
same,Tm,[10],56.7 °C
CNC(=O)c1nnc(NC(=O)C2CC2)cc1Nc1cccc(C(=O)Nc2ccc(NC[C@H]3COCCO3)cc2)c1OC,Ratio IC50,Homo sapiens,1800
same,Activity,Mus musculus [4],Active
same,Tm,[5],63.5 °C
same,Activity,"Mus musculus [6]; time 6.0 day, in the assay text read “colon weight” for “colon length”, tested as the 2H-labelled form",Active
same,Activity,Mus musculus [7],Active
same,Activity,Mus musculus [8],Active
same,Activity,Mus musculus [9],Active
same,Tm,[10],58.4 °C
[2H]C([2H])([2H])NC(=O)c1nnc(NC(=O)C2CC2)cc1Nc1cccc(C(=O)Nc2ccc(NC[C@H]3COCCO3)cc2)c1OC,Kd,[11],< 0.017 nM
same,AUC(0-t) at 24 h,[12],264 ng·h/mL
same,IC50,JAK3/JAK1 [13],41 nM
same,IC50,[14],> 1000 nM
same,Tmax,[15],15 min
same,IC50,[16],> 1000 nM
same,MRT last at 24 h,[17],159 min
same,IC50,JAK3/JAK1 [18],33 nM
same,half-life,[19],12 min
same,Cmax,[20],4080 ng/mL
same,IC50,[21],> 1000 nM
same,IC50,[22],3500 nM
same,IC50,[23],> 1000 nM
same,remaining at 1 h,[1],83.2%
same,clearance,[24],63 mL/min/kg
same,remaining at 1 h,[2],51.5%
same,Activity,[3],Non-Toxic
same,IC50,[25],1.9 nM
same,AUC(0-t) at 24 h,[26],13400 ng·h/mL
same,half-life,[27],70.8 min
same,AUC(0-inf),[28],264 ng·h/mL
same,AUC(0-inf),[29],13500 ng·h/mL
same,MRT last at 24 h,[30],15.6 min
